Measurements taken from ChEMBL document CHEMBL1255352, “Polyclonal population structure of Streptococcus pneumoniae isolates in Spain carrying mef and mef plus erm(B)” (2008).
Values after ≈ are worked out from the molar mass of the structure shown.

How the values were obtained:
Streptococcus pneumoniae [1] = assay: Antibacterial activity against mef and erm(B) positive Streptococcus pneumoniae isolates assessed as resistance incidence by broth microdilution method; assay type: functional
Outline: (§1)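 Clinical isolates were tested by CLSI broth microdilution against penicillin G, cefotaxime, erythromycin, clindamycin, telithromycin, tetracycline and levofloxacin, incubated at 35°C in ambient air, with ATCC 49619 as the control in each run. Isolates were classed as resistant using CLSI breakpoints.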

Streptococcus pneumoniae [2] = assay: Antibacterial activity against erm(B) and mef(E)-positive Streptococcus pneumoniae isolate Sweden 15A-25 by broth microdilution method; assay type: functional
Outline: (§2)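 MICs by broth microdilution following CLSI guidelines, incubated at 35°C in ambient air. S. pneumoniae ATCC 49619 served as reference strain in each run. CLSI breakpoints applied. Isolates typed for mef(A)/mef(E) by PCR and by MLST.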

Streptococcus pneumoniae [3] = assay: Antibacterial activity against erm(B) and mef(E)-positive Streptococcus pneumoniae isolate Spain 6B by broth microdilution method; assay type: functional; outline: as §2
Streptococcus pneumoniae [4] = assay: Antibacterial activity against erm(B) and mef(E)-positive Streptococcus pneumoniae isolate CC-6B by broth microdilution method
Streptococcus pneumoniae [5] = assay: Antibacterial activity against mef-positive Streptococcus pneumoniae isolates assessed as resistance incidence by broth microdilution method; assay type: functional; outline: as §1
Streptococcus pneumoniae [6] = assay: Antibacterial activity against mef(E)-positive Streptococcus pneumoniae isolate Spain 9V-3 by broth microdilution method; assay type: functional
Outline: (§3)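 Broth microdilution MICs per CLSI guidelines. Agents tested were penicillin G, cefotaxime, erythromycin, clindamycin, telithromycin, tetracycline and levofloxacin. Plates were incubated at 35°C in ambient air. S. pneumoniae ATCC 49619 served as the reference strain in each run.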

Streptococcus pneumoniae [7] = assay: Antibacterial activity against mef-positive Streptococcus pneumoniae isolates by broth microdilution method; assay type: functional; outline: as §3
Streptococcus pneumoniae [8] = assay: Antibacterial activity against mef and erm(B) positive Streptococcus pneumoniae isolates by broth microdilution method; assay type: functional; outline: as §3

Structure (SMILES) | Activity (Streptococcus pneumoniae [1]) | MIC (Streptococcus pneumoniae [2]) | MIC (Streptococcus pneumoniae [3]) | MIC (Streptococcus pneumoniae [4]) | Activity (Streptococcus pneumoniae [5]) | MIC (Streptococcus pneumoniae [6]) | MIC50 (Streptococcus pneumoniae [7]) | MIC90 (Streptococcus pneumoniae [7]) | MIC50 (Streptococcus pneumoniae [8]) | MIC90 (Streptococcus pneumoniae [8])
CO/N=C(\C(=O)N[C@@H]1C(=O)N2C(C(=O)O)=C(COC(C)=O)CS[C@H]12)c1csc(N)n1 [CEFOTAXIME] | 4.4% | 0.06 µg/mL (≈ 0.132 µM) | 1 µg/mL (≈ 2.2 µM) | 0.12 µg/mL (≈ 0.263 µM) | 17.7% | 0.06 µg/mL (≈ 0.132 µM) | 0.01 µg/mL (≈ 0.022 µM) | 0.25 µg/mL (≈ 0.549 µM) | 0.5 µg/mL (≈ 1.1 µM) | 2 µg/mL (≈ 4.39 µM)
CCC[C@@H]1C[C@@H](C(=O)N[C@@H]([C@H]2O[C@H](SC)[C@H](O)[C@@H](O)[C@H]2O)[C@H](C)Cl)N(C)C1 [CLINDAMYCIN] | 62.2% | ≥ 64 µg/mL | ≥ 64 µg/mL | 32 µg/mL (≈ 75.3 µM) | 0% | 0.03 µg/mL (≈ 0.0706 µM) | 0.03 µg/mL (≈ 0.0706 µM) | 0.25 µg/mL (≈ 0.588 µM) | 64 µg/mL (≈ 151 µM) | > 64 µg/mL
CC[C@H]1OC(=O)[C@H](C)[C@@H](O[C@H]2C[C@@](C)(OC)[C@@H](O)[C@H](C)O2)[C@H](C)[C@@H](O[C@@H]2O[C@H](C)C[C@H](N(C)C)[C@H]2O)[C@](C)(O)C[C@@H](C)C(=O)[C@H](C)[C@@H](O)[C@]1(C)O [ERYTHROMYCIN] |  | ≥ 64 µg/mL | ≥ 64 µg/mL | 32 µg/mL (≈ 43.6 µM) |  | 0.5 µg/mL (≈ 0.681 µM) | 4 µg/mL (≈ 5.45 µM) | 16 µg/mL (≈ 21.8 µM) | 64 µg/mL (≈ 87.2 µM) | > 64 µg/mL
C[C@H]1COc2c(N3CCN(C)CC3)c(F)cc3c(=O)c(C(=O)O)cn1c23.C[C@H]1COc2c(N3CCN(C)CC3)c(F)cc3c(=O)c(C(=O)O)cn1c23.O [LEVOFLOXACIN] |  |  |  |  |  |  | 1 µg/mL | 1 µg/mL | 1 µg/mL | 1 µg/mL
CC1(C)S[C@@H]2[C@H](NC(=O)Cc3ccccc3)C(=O)N2[C@H]1C(=O)O [PENICILLIN G] | 46.7% | 0.12 µg/mL (≈ 0.359 µM) | 4 µg/mL (≈ 12 µM) | 0.12 µg/mL (≈ 0.359 µM) | 35.5% | 0.12 µg/mL (≈ 0.359 µM) | 0.03 µg/mL (≈ 0.0897 µM) | 1 µg/mL (≈ 2.99 µM) | 1 µg/mL (≈ 2.99 µM) | 4 µg/mL (≈ 12 µM)
CC[C@H]1OC(=O)[C@H](C)C(=O)[C@H](C)[C@@H](O[C@@H]2O[C@H](C)C[C@H](N(C)C)[C@H]2O)[C@](C)(OC)C[C@@H](C)C(=O)[C@H](C)[C@H]2N(CCCCn3cnc(-c4cccnc4)c3)C(=O)O[C@]12C [TELITHROMYCIN] |  | 0.008 µg/mL (≈ 0.00985 µM) | 0.08 µg/mL (≈ 0.0985 µM) | < 0.01 µg/mL |  | 0.05 µg/mL (≈ 0.0616 µM) | 0.12 µg/mL (≈ 0.148 µM) | 0.5 µg/mL (≈ 0.616 µM) | 0.06 µg/mL (≈ 0.0739 µM) | 0.25 µg/mL (≈ 0.308 µM)
CN(C)[C@@H]1C(O)=C(C(N)=O)C(=O)[C@@]2(O)C(O)=C3C(=O)c4c(O)cccc4[C@@](C)(O)[C@H]3C[C@@H]12 [TETRACYCLINE] | 55.5% | ≥ 64 µg/mL | ≥ 64 µg/mL | 4 µg/mL (≈ 9 µM) | 13.3% | 0.5 µg/mL (≈ 1.13 µM) | 1 µg/mL (≈ 2.25 µM) | 4 µg/mL (≈ 9 µM) | 16 µg/mL (≈ 36 µM) | > 32 µg/mL
